≈ marks a conversion by molar mass, not a printed value.
What was measured:
Klebsiella pneumoniae [1] = test: Antimicrobial activity against ciprofloxacin-resistant Klebsiella pneumoniae isolate 95 harboring GyrA Ser83Leu, Asp78Asn, Ala171Ser and Val198Ile mutant gene by agar dilution method; assay type: functional
Klebsiella pneumoniae [2] = test: Antimicrobial activity against ciprofloxacin-resistant Klebsiella pneumoniae isolate 863 harboring GyrA Ser83Leu, Asp78Asn, Ala171Ser and Val198Ile mutant gene by agar dilution method; assay type: functional
Klebsiella pneumoniae [3] = test: Antimicrobial activity against ciprofloxacin-resistant Klebsiella pneumoniae isolate 149 harboring GyrA Ser83Leu, Asp78Asn, Ala171Ser and Val198Ile mutant gene by agar dilution method; assay type: functional
Klebsiella pneumoniae [4] = test: Antimicrobial activity against ciprofloxacin-resistant Klebsiella pneumoniae isolate 103 harboring GyrA Ser83Leu, Asp78Asn, Ala171Ser and Val198Ile mutant gene by agar dilution method; assay type: functional
Klebsiella pneumoniae [5] = test: Antimicrobial activity against ciprofloxacin-resistant Klebsiella pneumoniae isolate 663 harboring GyrA Ser83Leu, Asp78Asn, Ala171Ser and Val198Ile mutant gene by agar dilution method; assay type: functional
Klebsiella pneumoniae [6] = test: Antimicrobial activity against ciprofloxacin-resistant Klebsiella pneumoniae isolate 94 harboring GyrA Ser83Leu, Asp78Asn, Ala171Ser and Val198Ile mutant gene by agar dilution method; assay type: functional
Klebsiella pneumoniae [7] = test: Antimicrobial activity against ciprofloxacin-resistant Klebsiella pneumoniae isolate 779 harboring GyrA Ser83Leu, Asp78Asn, Ala171Ser and Val198Ile mutant gene by agar dilution method; assay type: functional
Klebsiella pneumoniae [8] = test: Antimicrobial activity against ciprofloxacin-resistant Klebsiella pneumoniae isolate 234 harboring GyrA Ser83Leu, Asp78Asn, Ala171Ser and Val198Ile mutant gene by agar dilution method; assay type: functional
Klebsiella pneumoniae [9] = test: Antimicrobial activity against ciprofloxacin-resistant Klebsiella pneumoniae isolate 3 harboring GyrA Ser83Leu, Asp78Asn, Ala171Ser and Val198Ile mutant gene by agar dilution method; assay type: functional
Klebsiella pneumoniae [10] = test: Antimicrobial activity against ciprofloxacin-resistant Klebsiella pneumoniae isolate 27 harboring GyrA Ser83Leu, Asp78Asn, Ala171Ser and Val198Ile mutant gene by agar dilution method; assay type: functional
Klebsiella pneumoniae [11] = test: Antimicrobial activity against ciprofloxacin-resistant Klebsiella pneumoniae isolate 719 harboring GyrA Ser83Leu, Asp78Asn, Ala171Ser and Val198Ile mutant gene by agar dilution method; assay type: functional
Klebsiella pneumoniae [12] = test: Antimicrobial activity against ciprofloxacin-resistant Klebsiella pneumoniae isolate 205 harboring GyrA Ser83Leu, Asp78Asn, Ala171Ser and Val198Ile mutant gene by agar dilution method; assay type: functional
Klebsiella pneumoniae [13] = test: Antimicrobial activity against ciprofloxacin-resistant Klebsiella pneumoniae isolate 769 harboring GyrA Ser83Ile and Gly177Arg mutant gene by agar dilution method; assay type: functional
Klebsiella pneumoniae [14] = test: Antimicrobial activity against ciprofloxacin-resistant Klebsiella pneumoniae isolate 828 harboring GyrA Ser83Ile and Gly177Arg mutant gene by agar dilution method; assay type: functional
Klebsiella pneumoniae [15] = test: Antimicrobial activity against ciprofloxacin-resistant Klebsiella pneumoniae isolate 827 harboring GyrA Ser83Ile mutant gene by agar dilution method; assay type: functional
Klebsiella pneumoniae [16] = test: Antimicrobial activity against ciprofloxacin-resistant Klebsiella pneumoniae isolate 772 harboring GyrA Ser83Ile mutant gene by agar dilution method; assay type: functional
Klebsiella pneumoniae [17] = test: Antimicrobial activity against ciprofloxacin-resistant Klebsiella pneumoniae isolate 721 harboring GyrA Ala171Ser, Leu187Ile and Val198Ile mutant gene by agar dilution method; assay type: functional
Klebsiella pneumoniae [18] = test: Antimicrobial activity against ciprofloxacin-resistant Klebsiella pneumoniae isolate 836 by agar dilution method; assay type: functional
Klebsiella pneumoniae [19] = test: Antimicrobial activity against ciprofloxacin-intermediate resistant Klebsiella pneumoniae isolate 753 harboring GyrA Ser83Ile mutant gene by agar dilution method; assay type: functional
Klebsiella pneumoniae [20] = test: Antimicrobial activity against ciprofloxacin-intermediate resistant Klebsiella pneumoniae isolate 21 by agar dilution method; assay type: functional
Klebsiella pneumoniae [21] = test: Antimicrobial activity against ciprofloxacin-intermediate resistant Klebsiella pneumoniae isolate 715 by agar dilution method; assay type: functional
Klebsiella pneumoniae [22] = test: Antimicrobial activity against ciprofloxacin-susceptible Klebsiella pneumoniae isolate 840 harboring GyrA Ala171Ser, Leu187Ile and Val198Ile mutant gene by agar dilution method; assay type: functional
Klebsiella pneumoniae [23] = test: Antimicrobial activity against ciprofloxacin-susceptible Klebsiella pneumoniae isolate 685 harboring GyrA Ala171Ser, Leu187Ile and Val198Ile mutant gene by agar dilution method; assay type: functional
Klebsiella pneumoniae [24] = test: Antimicrobial activity against ciprofloxacin-susceptible Klebsiella pneumoniae isolate 212 harboring GyrA Ala171Ser, Leu187Ile and Val198Ile mutant gene by agar dilution method; assay type: functional
Klebsiella pneumoniae [25] = test: Antimicrobial activity against ciprofloxacin-susceptible Klebsiella pneumoniae isolate 517 harboring GyrA Ala171Ser, Leu187Ile and Val198Ile mutant gene by agar dilution method; assay type: functional
Klebsiella pneumoniae [26] = test: Antimicrobial activity against ciprofloxacin-susceptible Klebsiella pneumoniae isolate 838 harboring GyrA Ser83Tyr, Ala171Ser, Leu187Ile and Val198Ile mutant gene by agar dilution method; assay type: functional
Klebsiella pneumoniae [27] = test: Antimicrobial activity against ciprofloxacin-susceptible Klebsiella pneumoniae isolate 49 harboring GyrA Asp87Asn, Arg154Ser and Ala171Ser mutant gene by agar dilution method; assay type: functional
Klebsiella pneumoniae [28] = test: Antimicrobial activity against ciprofloxacin-susceptible Klebsiella pneumoniae isolate 182 harboring GyrA Ser83Thr and Ala171Ser mutant gene by agar dilution method; assay type: functional
Klebsiella pneumoniae [29] = test: Antimicrobial activity against ciprofloxacin-susceptible Klebsiella pneumoniae isolate 737 harboring GyrA Ser83Leu and Val198Ile mutant gene by agar dilution method; assay type: functional
Klebsiella pneumoniae [30] = test: Antimicrobial activity against ciprofloxacin-susceptible Klebsiella pneumoniae isolate 724 harboring GyrA Ser83Ile mutant gene by agar dilution method; assay type: functional
Klebsiella pneumoniae [31] = test: Antimicrobial activity against ciprofloxacin-susceptible Klebsiella pneumoniae isolate 738 by agar dilution method; assay type: functional
Outline: (§1)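 MIC read by agar dilution on Mueller-Hinton agar following CLSI (formerly NCCLS) recommendations. K. pneumoniae isolates were identified with the API 20E system and confirmed as nonduplicated by randomly amplified polymorphic DNA analysis.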

Klebsiella pneumoniae [32] = test: Antimicrobial activity against ciprofloxacin-susceptible Klebsiella pneumoniae isolate 577 by agar dilution method; assay type: functional; outline: as §1
Klebsiella pneumoniae [33] = test: Antimicrobial activity against ciprofloxacin-susceptible Klebsiella pneumoniae isolate 760 by agar dilution method; assay type: functional
Klebsiella pneumoniae [34] = test: microbe, parasite or virus in culture; settings: isolate 16
Klebsiella pneumoniae [35] = test: microbe, parasite or virus in culture; settings: isolate 19
Klebsiella pneumoniae [36] = test: microbe, parasite or virus in culture; settings: isolate 29
Klebsiella pneumoniae [37] = test: microbe, parasite or virus in culture; settings: isolate 24
Klebsiella pneumoniae [38] = test: microbe, parasite or virus in culture; settings: isolate 3

## CCn1cc(C(=O)O)c(=O)c2ccc(C)nc21 [NALIDIXIC ACID]
Klebsiella pneumoniae [1]
  MIC: > 512 µg/mL
Klebsiella pneumoniae [2]
  MIC: > 512 µg/mL
Klebsiella pneumoniae [3]
  MIC: > 512 µg/mL
Klebsiella pneumoniae [4]
  MIC: > 512 µg/mL
Klebsiella pneumoniae [5]
  MIC: > 512 µg/mL
Klebsiella pneumoniae [6]
  MIC: > 512 µg/mL
Klebsiella pneumoniae [7]
  MIC: > 512 µg/mL
Klebsiella pneumoniae [8]
  MIC: > 512 µg/mL
Klebsiella pneumoniae [9]
  MIC: > 512 µg/mL
Klebsiella pneumoniae [10]
  MIC: > 512 µg/mL
Klebsiella pneumoniae [11]
  MIC: > 512 µg/mL
Klebsiella pneumoniae [12]
  MIC: > 512 µg/mL
Klebsiella pneumoniae [13]
  MIC: > 512 µg/mL
Klebsiella pneumoniae [14]
  MIC: > 512 µg/mL
Klebsiella pneumoniae [15]
  MIC: > 512 µg/mL
Klebsiella pneumoniae [16]
  MIC: > 512 µg/mL
Klebsiella pneumoniae [17]
  MIC: > 512 µg/mL
Klebsiella pneumoniae [18]
  MIC: > 512 µg/mL
Klebsiella pneumoniae [19]
  MIC: > 512 µg/mL
Klebsiella pneumoniae [20]
  MIC: 16 µg/mL (≈ 68.9 µM)
Klebsiella pneumoniae [21]
  MIC: 16 µg/mL (≈ 68.9 µM)
Klebsiella pneumoniae [22]
  MIC: 16 µg/mL (≈ 68.9 µM)
Klebsiella pneumoniae [23]
  MIC: > 512 µg/mL
Klebsiella pneumoniae [24]
  MIC: 16 µg/mL (≈ 68.9 µM)
Klebsiella pneumoniae [25]
  MIC: 8 µg/mL (≈ 34.4 µM)
Klebsiella pneumoniae [26]
  MIC: 256 µg/mL (≈ 1100 µM)
Klebsiella pneumoniae [27]
  MIC: > 512 µg/mL
Klebsiella pneumoniae [28]
  MIC: 4 µg/mL (≈ 17.2 µM)
Klebsiella pneumoniae [29]
  MIC: 8 µg/mL (≈ 34.4 µM)
Klebsiella pneumoniae [30]
  MIC: 8 µg/mL (≈ 34.4 µM)
Klebsiella pneumoniae [31]
  MIC: 8 µg/mL (≈ 34.4 µM)
Klebsiella pneumoniae [32]
  MIC: 4 µg/mL (≈ 17.2 µM)
Klebsiella pneumoniae [33]
  MIC: 4 µg/mL (≈ 17.2 µM)

## O=C(O)c1cn(C2CC2)c2cc(N3CCNCC3)c(F)cc2c1=O [CIPROFLOXACIN]
Klebsiella pneumoniae [1]
  MIC: 128 µg/mL (≈ 386 µM)
Klebsiella pneumoniae [2]
  MIC: 128 µg/mL (≈ 386 µM)
Klebsiella pneumoniae [3]
  MIC: 64 µg/mL (≈ 193 µM)
Klebsiella pneumoniae [4]
  MIC: 64 µg/mL (≈ 193 µM)
Klebsiella pneumoniae [5]
  MIC: 64 µg/mL (≈ 193 µM)
Klebsiella pneumoniae [6]
  MIC: 32 µg/mL (≈ 96.6 µM)
Klebsiella pneumoniae [7]
  MIC: 32 µg/mL (≈ 96.6 µM)
Klebsiella pneumoniae [8]
  MIC: 16 µg/mL (≈ 48.3 µM)
Klebsiella pneumoniae [9]
  MIC: 16 µg/mL (≈ 48.3 µM)
Klebsiella pneumoniae [10]
  MIC: 8 µg/mL (≈ 24.1 µM)
Klebsiella pneumoniae [11]
  MIC: 8 µg/mL (≈ 24.1 µM)
Klebsiella pneumoniae [12]
  MIC: 4 µg/mL (≈ 12.1 µM)
Klebsiella pneumoniae [13]
  MIC: 32 µg/mL (≈ 96.6 µM)
Klebsiella pneumoniae [14]
  MIC: 32 µg/mL (≈ 96.6 µM)
Klebsiella pneumoniae [15]
  MIC: 32 µg/mL (≈ 96.6 µM)
Klebsiella pneumoniae [16]
  MIC: 32 µg/mL (≈ 96.6 µM)
Klebsiella pneumoniae [17]
  MIC: 8 µg/mL (≈ 24.1 µM)
Klebsiella pneumoniae [18]
  MIC: 4 µg/mL (≈ 12.1 µM)
Klebsiella pneumoniae [19]
  MIC: 2 µg/mL (≈ 6.04 µM)
Klebsiella pneumoniae [20]
  MIC: 2 µg/mL (≈ 6.04 µM)
Klebsiella pneumoniae [21]
  MIC: 2 µg/mL (≈ 6.04 µM)
Klebsiella pneumoniae [22]
  MIC: 1 µg/mL (≈ 3.02 µM)
Klebsiella pneumoniae [23]
  MIC: 0.125 µg/mL (≈ 0.377 µM)
Klebsiella pneumoniae [24]
  MIC: < 0.0312 µg/mL
Klebsiella pneumoniae [25]
  MIC: < 0.0312 µg/mL
Klebsiella pneumoniae [26]
  MIC: 1 µg/mL (≈ 3.02 µM)
Klebsiella pneumoniae [27]
  MIC: 0.5 µg/mL (≈ 1.51 µM)
Klebsiella pneumoniae [28]
  MIC: < 0.0312 µg/mL
Klebsiella pneumoniae [29]
  MIC: < 0.0312 µg/mL
Klebsiella pneumoniae [30]
  MIC: < 0.0312 µg/mL
Klebsiella pneumoniae [31]
  MIC: 1 µg/mL (≈ 3.02 µM)
Klebsiella pneumoniae [32]
  MIC: 0.125 µg/mL (≈ 0.377 µM)
Klebsiella pneumoniae [33]
  MIC: < 0.0312 µg/mL
Klebsiella pneumoniae [34]
  MIC: 4 µg/mL (≈ 12.1 µM)
Klebsiella pneumoniae [35]
  MIC: 8 µg/mL (≈ 24.1 µM)
Klebsiella pneumoniae [36]
  MIC: 16 µg/mL (≈ 48.3 µM)
Klebsiella pneumoniae [37]
  MIC: 32 µg/mL (≈ 96.6 µM)
Klebsiella pneumoniae [38]
  MIC: 16 µg/mL (≈ 48.3 µM)

From ChEMBL document CHEMBL1275459 (2008)
